Source: PubChem BioAssay
Hits are enriched below; roughly 2.6% of the tested compounds scored in any of these assays.
TAAR1 antag – human TAAR1 antagonists, primary screen, Fluo-8 calcium fluorescence, CHO RD-HGA16 cells; Trace amine-associated receptor 1 (Homo sapiens), Q96RJ0; AID 624466, 2012; 360,000 tested, 1.5% active; inhibition, % at 3 µM; antagonist;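 active = inhibition above a per-plate cutoff, the mean inhibition of test compounds on that plate plus 3 SD, cut at about 49% in these data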;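 also: 0% = DMSO plus EC80 beta-PEA response and 100% = DMSO alone without agonist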
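Material: CHO RD-HGA16 cells bearing hTAAR1; compound dosing: one-point dosing, 3 µM nominal final; schedule: dye loading 75 min at 37 °C, then 30 min room temperature; measured by: calcium fluorescence with Fluo-8; control set: vehicle and agonist controls; replication: n of 1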
TAAR1 agonist – human TAAR1 agonists, primary screen, Fluo-8 calcium fluorescence, CHO RD-HGA16 cells; Trace amine-associated receptor 1 (Homo sapiens), Q96RJ0; activation, % at 3 µM; vehicle wells 0%, saturating PEA agonist 100%; AID 624467, 2012; 360,000 tested, 0.99% active;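 active = activation above the mean activation of all test compounds in the run plus 3 SD, cut at about 38% in these data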
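Signal – calcium-sensitive Fluo-8 signal, excitation 470-495, emission 515-575 nm · System – RD-HGA16 (CHO) cells co-expressing Gα16 and hTAAR1 · Incubation – 17-24 h seeding, 75 min 37 °C dye, 30 min RT · Compound dosing – 3 µM single concentration · Repeats – no replicates (n 1)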
Rce1 inh – yeast Rce1p protease inhibitors, primary screen, biochemical, fluorescence, cell-free homogeneous | calls only | yeast membranes, quenched prenylated peptide cleavage fluorescence | CAAX prenyl protease 2 (Saccharomyces cerevisiae (strain ATCC 204508 / S288c)), Q03530 | AID 2563, 2010 | 290,000 tested, 0.27% active;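 active = fall in fluorescence gain of 50% or more versus controls, with final raw signal at or below 3038400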;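 also: plate controls were neutral control wells for no effect and wells lacking membranes for full effect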
Target sequence (Q03530 whole entry, looked up): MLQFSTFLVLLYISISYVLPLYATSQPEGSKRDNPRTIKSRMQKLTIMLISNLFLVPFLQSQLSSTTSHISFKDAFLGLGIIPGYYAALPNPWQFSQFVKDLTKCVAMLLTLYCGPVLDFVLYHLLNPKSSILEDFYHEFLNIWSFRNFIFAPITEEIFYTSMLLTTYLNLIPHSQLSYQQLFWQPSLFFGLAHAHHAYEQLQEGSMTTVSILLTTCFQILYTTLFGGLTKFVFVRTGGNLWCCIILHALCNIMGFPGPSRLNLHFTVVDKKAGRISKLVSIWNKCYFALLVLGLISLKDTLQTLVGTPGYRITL
VLA-4 inh – inhibition in human VLA-4 binding assay, primary screen, VLA-4 allosteric modulator project, MLPCN library, flow cytometry, VLA-4 expressing cells; Integrin alpha-4 (Homo sapiens), P13612; ligand binding flow cytometry; inhibition, % (about 7 µM as worked out from the volumes in the protocol); 330,000 tested, 0.2% active; in the data active = inhibition above about 50%
Platelet DG rel – inhibitors of platelet dense granule secretion, primary screen, cell-based, MLPCN, human platelets | human platelet-rich plasma, SFLLRN dense granule ATP release, luminescence | inhibition, %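 (compounds screened at 7.5 µM in platelet-rich plasma)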 | 300,000 tested, 0.22% active;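 active = mean replicate score, as percent of positive control, at or above 50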
VLA-4 mod pick – retest of VLA-4 allosteric modulators, confirmation, cell-based, cherry-picked plates, U937, HUTS-21 LIBS antibody; shares compounds with VLA-4 inh; U937 cells, HUTS-21 LIBS mAb binding, flow cytometry; LDV ligand present at threefold Kd; inhibition, % at 6.7 µM; 1,300 tested, 2% active; in the data active = inhibition above about 40%;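 also: 0% = ligand without compound and 100% = no ligand background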
* = called active by the depositor; i = inactive; x = no result shown; + = active, no number.

SMILES	TAAR1 antag	TAAR1 agonist	Rce1 inh	VLA-4 inh	Platelet DG rel	VLA-4 mod pick
Cc1cc(/C=C2/NC(=O)N(c3ccccc3)C2=O)c(C)n1-c1cccnc1	-5.0	8.5	i	43.1	4.0	-11.0
O=C(O)C1CCCCC1C(=O)NCc1ccc(F)cc1 (stereo not drawn)	11.4	12.7	i	-53.1	-2.5	x
COCCN1CC(=O)N2C(c3cccc(C)c3)c3[nH]c4ccccc4c3C[C@H]2C1=O (stereo partly drawn)	22.0	30.2	i	41.3	-9.4	-2.8
CC1CCCCN1C(=O)C1CCCN(S(=O)(=O)c2cccc3nsnc23)C1 (stereo not drawn)	-12.9	2.6	i	-8.6	6.2	x
COc1ccccc1NC(=O)CCc1nnc2ccc(N3CCN(C)CC3)nn12	-4.5	0.5	i	10.6	10.8	x
Cc1noc(C)c1NC(=O)N(C)C[C@H]1Oc2c(NC(=O)Nc3ccc(C(F)(F)F)cc3)cccc2C(=O)N([C@H](C)CO)C[C@@H]1C	1.8	2.3	x	1.7	x	x
O=C(Nc1ccc(C2=NCCN2)cc1)c1ccc(Cl)c(C(=O)Nc2ccc(C3=NCCN3)cc2)c1	x	x	i	42.4	-4.7	4.5
COc1ccc(C(=O)OC(C)C(=O)NC(C)CCc2ccccc2)cc1OC (stereo not drawn)	6.2	2.4	i	42.4	2.4	0.5
CCC1(CC)NC(=O)N(CC(=O)OCC(=O)Nc2ccccc2OC(F)F)C1=O	9.1	0.9	x	1.6	x	x
Cc1cc2c(cc1C)-n1nnnc1C(N1CCN(c3ccccn3)CC1)C(c1ccc3c(c1)OCO3)=N2 (stereo not drawn)	-13.9	-0.1	x	x	x	x
CCN1CCN(Cc2ccc(NC(=O)c3cc(NC(=O)C(=O)c4c[nH]c5ccccc45)cc(OC)c3)cc2C(F)(F)F)CC1	48.5	11.2	i	5.0	4.8	x
COc1ccc(CN2C(=O)c3cccnc3C2=O)cc1S(=O)(=O)N1CC(C)Oc2ccccc21 (stereo not drawn)	-0.3	17.3	i	56.4*	0.9	-0.1
Cc1ccc(S(=O)(=O)NN(Cc2ccccc2)Cc2ccccc2)cc1	8.8	8.7	x	x	x	x
CC(=O)c1c(C)[nH]c(C(=O)OCc2cccc(C)c2)c1C	5.2	4.4	i	9.6	-1.9	x
COc1cc(-c2cc(=O)c3ccc(O)cc3o2)cc(OC)c1OC	2.2	1.4	x	x	x	x
O=[N+]([O-])c1ccc(CCn2ccnc2)cc1	3.1	-1.2	i	40.9	-9.7	-5.3
CC1(c2ccncc2)Nc2ccccc2-c2nc3ccccc3n21 (stereo not drawn)	10.0	7.8	+	51.4*	-1.7	-1.5
CCOC(=O)NC(=O)/C(C#N)=C/c1ccc(N(C)C)cc1	-3.9	4.3	i	-16.1	-27.0	2.1
C[C@]12CCC(=O)C=C1CC[C@@H]1[C@@H]2[C@@H](O)C[C@@]2(C)[C@H]1CC[C@]2(O)C(=O)CO	-18.0	0.0	i	28.8	14.4	-0.9
CC(C)n1nc(C(=O)NNC(=O)c2ccc(OC(F)F)cc2)c2ccccc2c1=O	-2.0	2.4	x	-6.4	x	x
CC1CCCCN1S(=O)(=O)c1ccc(N(C(=O)c2cnccn2)C(C(=O)NC2CCCC2)c2cccs2)cc1 (stereo not drawn)	-3.5	1.2	i	44.5	5.8	0.5
C[C@H]1Cn2cnc(C(=O)Nc3ccc(CNC(=O)OC(C)(C)C)cc3)c2C(=O)N1	13.3	5.9	x	x	x	x
Cc1ccc2c(c1)/C(=C/c1ccccc1F)C(=O)N2	-17.5	4.3	i	41.0	2.6	-12.6
O=C(N/N=C/c1ccncc1)c1sc2ccccc2c1Cl	6.4	0.5	i	5.4	-0.4	x
CC(C)C(NC(=O)c1ccccc1F)C(=O)NCc1ccccc1 (stereo not drawn)	10.2	0.6	i	51.8*	0.5	-6.7
CCOC(=O)CSc1nnc(CNC(=O)c2ccc(S(=O)(=O)N3CCOCC3)cc2)n1C	0.8	2.2	i	41.9	2.5	9.4
Cc1ccc(/C(O)=C2/C(=O)C(=O)N(CC(=O)O)C2c2ccc([N+](=O)[O-])cc2)cc1 (stereo not drawn)	1.7	-0.3	x	64.1*	-2.9	5.1
